In data set [1] the target is Voltage-gated inwardly rectifying potassium channel KCNH2 (Homo sapiens, UniProt Q12809). Put plainly: Inhibition of human ERG by patch clamp electrophysiological analysis. (In general: In patch-clamp work, channel activity is measured electrically.)
For data set [2], the target named is T1, DNA gyrase subunit A/DNA gyrase subunit B (Mycobacterium tuberculosis (strain ATCC 25618 / H37Rv)) (UniProt P9WG45+P9WG47). Put plainly: Inhibition of Mycobacterium tuberculosis H37Rv DNA gyrase holoenzyme using pBR322 DNA as substrate assessed as single stranded nicked DNA level at 0.02 to 11 uM after 60 mins by cleavable complex assay relative to control. Further details: scale not given: the % may be the effect or the level left. In a few lines: (§1)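 Reactions were started with DNA and run 60 min at 37 °C, then stopped with proteinase K/SDS for 1 h at 37 °C. Products were resolved on 0.8% agarose with ethidium for 16 h at 1 V/cm, and nicked, linear and supercoiled forms were quantified.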

A short description of data set [3]: Apparent permeability from apical to basolateral side in human Caco2 cells. The settings on record: Caco-2. The class given is ADME, cell-based. In general terms: Passage across Caco-2 layers is used to estimate intestinal permeability.
Data set [4] is described as follows: Oral bioavailability in rat at 40 mg/kg by LC-MS/MS analysis. The settings on record: in vivo. It is filed as ADME, organism-based. The method, boiled down:
(§2)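 Rats were dosed with the 5% dextrose (pH 4−5) formulation, 5 mg/kg iv and 40 mg/kg po. Plasma was precipitated with acetonitrile and analysed by LC−MS/MS with a carbamazepine internal standard. Parameters were derived by noncompartmental analysis.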

Data set [5] in a line: Octanol-sodium phosphate buffer partition coefficient, log D of the compound at 10 mM at pH 7.4 by shake-flask method. It is filed as physicochemical.
In data set [6] the test system is Mycobacterium tuberculosis. The experiment in a line: Antimycobacterial activity against wild-type Mycobacterium tuberculosis H37Rv ATCC 27294 after 16 to 18 days by BACTEC 7H12B microdilution method. It is filed as functional.
Data set [7] concerns the target T1, DNA gyrase subunit A/DNA gyrase subunit B (Mycobacterium tuberculosis (strain ATCC 25618 / H37Rv)). The experiment in a line: Inhibition of Mycobacterium tuberculosis H37Rv DNA gyrase holoenzyme using pBR322 DNA as substrate assessed as intact DNA level at 0.02 to 11 uM after 60 mins by cleavable complex assay relative to control. On the set-up: scale not given: the % may be the effect or the level left. In a few lines: as §1

A short description of data set [8]: Clearance in rat at 40 mg/kg, po and 5 mg/kg, iv by LC-MS/MS analysis. It is filed as ADME, organism-based. The settings on record: in vivo. In a few lines:
as §2

Data set [9] has as its system Mycobacterium tuberculosis. Put plainly: Antimycobacterial activity against Mycobacterium tuberculosis infected in aminobenzotriazole-pretreated BALB/c mouse chronic tuberculosis model assessed as reduction in log10CFU at 40 to 80 mg/kg, po bid for 8 weeks. It is filed as functional, organism-based. The method, boiled down: (§3)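 Aerosol-infected BALB/c mice in BSL3, three per group. Treatment began 3 days (acute) or 4 weeks (chronic) after infection. ABT 100 mg/kg po in water was given 2 h before oral gavage of compound in 5% dextrose (pH 4−5 with acetic acid), 10 mL/kg, twice daily at 8 h intervals. Courses were 20 days (7 days/week) or 8 weeks (6 days/week). Lung homogenates were plated on 7H11 for cfu.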

Data set [10] in a line: Apparent permeability from basolateral to apical side in human Caco2 cells. The class given is ADME, cell-based. The settings on record: Caco-2.
A short description of data set [11]: Fraction unbound in aminobenzotriazole-pretreated BALB/c mouse plasma infected with Mycobacterium tuberculosis by LC-MS/MS analysis. The class given is ADME, cell-free.
Data set [12] concerns the target T1, DNA gyrase subunit A/DNA gyrase subunit B (Mycobacterium tuberculosis (strain ATCC 25618 / H37Rv)). Put plainly: Inhibition of Mycobacterium tuberculosis H37Rv DNA gyrase holoenzyme using pBR322 DNA as substrate assessed as increase in single-strand cleaved plasmid DNA level after 60 mins by cleavable complex assay relative to control. In a few lines:
as §1

The nature of data set [13]: Ratio of fAUC in aminobenzotriazole-pretreated Mycobacterium tuberculosis infected BALB/c mouse at 20 mg/kg, po to MIC for wild-type Mycobacterium tuberculosis H37Rv ATCC 27294. The method, boiled down:
(§4)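 PK was measured in infected, ABT-pretreated mice during efficacy dosing (oral, 5% dextrose pH 4−5) on day 18 or 19. Saphenous blood was taken at 5, 15 and 30 min and 1, 2, 4 and 6 h. Plasma was precipitated with acetonitrile and analysed by LC−MS/MS. AUC came from noncompartmental analysis; free AUC/MIC and %free T>MIC used the unbound fraction and MIC.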

The subject of data set [14] is Mus musculus. The experiment in a line: fT>MIC in BALB/c mouse infected with Mycobacterium tuberculosis at 20 mg/kg, po. The method, boiled down: as §4
Data set [15] has as its target DNA gyrase subunit A/DNA gyrase subunit B (Mycobacterium tuberculosis (strain ATCC 25618 / H37Rv), UniProt P9WG45+P9WG47). The experiment in a line: Inhibition of Mycobacterium tuberculosis H37Rv DNA gyrase holoenzyme-mediated supercoiling of pBR322 DNA after 90 mins by agarose gel electrophoresis.
The subject of data set [16] is Mycobacterium tuberculosis. The experiment in a line: Antimycobacterial activity against Mycobacterium tuberculosis infected in aminobenzotriazole-pretreated BALB/c mouse chronic tuberculosis model assessed as reduction in log10CFU at 40 to 80 mg/kg, po bid for 20 days. The class given is functional. The following applies: dose mg/kg 40-80. In a few lines:
as §3

For data set [17], the system named is Mycobacterium tuberculosis. Put plainly: Antimycobacterial activity against Mycobacterium tuberculosis infected in aminobenzotriazole-pretreated BALB/c mouse chronic tuberculosis model assessed as reduction in log10CFU at 240 mg/kg, po bid for 20 days. The class given is functional, organism-based. On the set-up: dose 240 mg/kg. In a few lines: as §3
Data set [18] has as its system Mycobacterium tuberculosis. Put plainly: Bactericidal activity against Mycobacterium tuberculosis infected in human THP1 cells at 1 ug/ml for 7 days. The class given is functional, THP-1. The method, boiled down: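 Adherent THP-1 macrophages infected with Mtb were exposed to compound at 1 μg/mL for 7 days at 37 °C. Kill was expressed as log reduction versus the untreated control.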

For data set [19], the system named is Mus musculus. The experiment in a line: fT>MIC in BALB/c mouse infected with Mycobacterium tuberculosis at 160 mg/kg, po. In a few lines: as §4
Data set [20] has as its system Mycobacterium tuberculosis. The experiment in a line: Antimycobacterial activity against Mycobacterium tuberculosis infected in aminobenzotriazole-pretreated BALB/c mouse acute tuberculosis model assessed as reduction in bacterial burden at 80 to 160 mg/kg, po bid for 20 days. It is filed as functional, organism-based. In a few lines:
as §3

Data set [21] deals with Mycobacterium tuberculosis. Put plainly: Antimycobacterial activity against Mycobacterium tuberculosis infected in aminobenzotriazole-pretreated BALB/c mouse acute tuberculosis model assessed as reduction in bacterial burden at 20 mg/kg, po bid for 20 days. It is filed as functional, organism-based. Further details: dose 20 mg/kg. The method, boiled down:
as §3

Data set [22] addresses DNA gyrase subunit B (Mycobacterium smegmatis, UniProt P0C559). The experiment in a line: Inhibition of Mycobacterium smegmatis DNA gyrase-B ATPase activity. On the set-up: species or system Mycolicibacterium smegmatis.
The test system of data set [23] is Mycobacterium tuberculosis. The experiment in a line: Antimycobacterial activity against Mycobacterium tuberculosis clinical isolates after 2 to 4 weeks by BACTEC 460 radiometric assay. It is filed as functional.
Data set [24] concerns Mycobacterium tuberculosis. The experiment in a line: Bactericidal activity against Mycobacterium tuberculosis H37Rv at 0.01 to 2 ug/ml by time kill assay. The class given is functional, organism-based. The following applies: TDE = time-dependent effect. In a few lines:
(§5)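 Time-kill in 7H9 broth with 0.2% glycerol, 0.05% Tween 80 and 10% ADC. Serial 2-fold dilutions were added to ~3 × 10^7 cfu/mL H37Rv at 37 °C. Aliquots were plated on 7H11 at days 0, 3, 7 and 10, and plates were incubated up to 28 days at 37 °C, 5% CO2, humidified. Results are given as log10 cfu per concentration.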

Data set [25] deals with Mus musculus. The experiment in a line: fT>MIC in BALB/c mouse infected with Mycobacterium tuberculosis at 80 mg/kg, po. In a few lines:
as §4

Data set [26] has as its system Mycobacterium tuberculosis. Put plainly: Bactericidal activity against Mycobacterium tuberculosis H37Rv after 10 days by time kill assay. It is filed as functional, organism-based. The method, boiled down: as §5
For data set [27], the system named is Mycobacterium tuberculosis. The experiment in a line: Antimycobacterial activity against Mycobacterium tuberculosis infected in aminobenzotriazole-pretreated BALB/c mouse acute tuberculosis model assessed as reduction in log10CFU at 160 mg/kg, po bid for 20 days. The class given is functional. The method, boiled down: as §3
Data set [28] deals with Mycobacterium tuberculosis. Put plainly: Bactericidal activity against Mycobacterium tuberculosis H37Rv assessed as reduction in log10CFU at 0.01 to 2 ug/ml after 10 days by time kill assay. It is filed as functional. In a few lines:
as §5

A short description of data set [29]: Ratio of fAUC in aminobenzotriazole-pretreated Mycobacterium tuberculosis infected BALB/c mouse at 80 mg/kg, po to MIC for wild-type Mycobacterium tuberculosis H37Rv ATCC 27294. The method, boiled down:
as §4

Structures are written as SMILES. ≈ marks a conversion by molar mass, not a printed value. Calls of active or inactive are those of the source. Some results are limits rather than exact numbers.

DNA gyrase subunit A/DNA gyrase subunit B, sequence (P9WG45 whole entry): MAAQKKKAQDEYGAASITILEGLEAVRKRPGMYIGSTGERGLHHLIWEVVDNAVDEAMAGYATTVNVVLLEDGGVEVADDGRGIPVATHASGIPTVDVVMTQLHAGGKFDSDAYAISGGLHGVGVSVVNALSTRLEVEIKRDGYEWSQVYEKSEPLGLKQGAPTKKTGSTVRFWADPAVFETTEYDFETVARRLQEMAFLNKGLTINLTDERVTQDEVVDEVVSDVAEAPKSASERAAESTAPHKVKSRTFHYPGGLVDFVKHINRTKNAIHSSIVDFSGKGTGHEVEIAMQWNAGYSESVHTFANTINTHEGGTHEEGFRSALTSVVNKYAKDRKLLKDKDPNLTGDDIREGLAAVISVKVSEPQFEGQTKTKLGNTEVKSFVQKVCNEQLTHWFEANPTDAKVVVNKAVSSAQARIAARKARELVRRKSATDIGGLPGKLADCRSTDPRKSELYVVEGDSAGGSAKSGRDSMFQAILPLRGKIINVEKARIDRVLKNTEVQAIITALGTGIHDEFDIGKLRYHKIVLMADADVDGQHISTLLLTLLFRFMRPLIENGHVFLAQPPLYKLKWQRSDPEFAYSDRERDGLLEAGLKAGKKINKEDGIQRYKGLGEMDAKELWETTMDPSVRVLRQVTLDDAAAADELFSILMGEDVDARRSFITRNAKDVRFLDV
DNA gyrase subunit A/DNA gyrase subunit B, sequence (P9WG47 whole entry): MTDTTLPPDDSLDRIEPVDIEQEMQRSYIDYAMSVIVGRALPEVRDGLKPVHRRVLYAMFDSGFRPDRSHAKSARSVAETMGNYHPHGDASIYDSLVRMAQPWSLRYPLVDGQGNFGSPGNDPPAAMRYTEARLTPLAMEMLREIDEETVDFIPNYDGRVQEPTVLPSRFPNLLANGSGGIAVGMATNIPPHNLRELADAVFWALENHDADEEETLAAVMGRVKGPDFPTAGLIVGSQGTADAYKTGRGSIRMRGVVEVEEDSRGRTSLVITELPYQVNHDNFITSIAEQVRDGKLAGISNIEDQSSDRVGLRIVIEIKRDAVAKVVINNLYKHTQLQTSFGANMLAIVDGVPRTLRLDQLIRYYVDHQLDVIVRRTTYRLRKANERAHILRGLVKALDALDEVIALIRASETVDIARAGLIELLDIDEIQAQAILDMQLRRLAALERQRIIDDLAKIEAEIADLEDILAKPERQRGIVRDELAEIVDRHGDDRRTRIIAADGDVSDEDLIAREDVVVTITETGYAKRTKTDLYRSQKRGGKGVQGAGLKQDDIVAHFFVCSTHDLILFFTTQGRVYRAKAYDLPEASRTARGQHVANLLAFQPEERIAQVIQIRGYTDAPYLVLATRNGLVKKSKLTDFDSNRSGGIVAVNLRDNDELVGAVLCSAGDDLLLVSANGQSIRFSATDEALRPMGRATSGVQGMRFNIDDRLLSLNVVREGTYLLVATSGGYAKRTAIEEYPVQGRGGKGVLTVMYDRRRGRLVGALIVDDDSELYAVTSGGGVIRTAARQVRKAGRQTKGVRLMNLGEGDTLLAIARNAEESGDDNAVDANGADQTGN
DNA gyrase subunit B, sequence (P0C559 whole entry): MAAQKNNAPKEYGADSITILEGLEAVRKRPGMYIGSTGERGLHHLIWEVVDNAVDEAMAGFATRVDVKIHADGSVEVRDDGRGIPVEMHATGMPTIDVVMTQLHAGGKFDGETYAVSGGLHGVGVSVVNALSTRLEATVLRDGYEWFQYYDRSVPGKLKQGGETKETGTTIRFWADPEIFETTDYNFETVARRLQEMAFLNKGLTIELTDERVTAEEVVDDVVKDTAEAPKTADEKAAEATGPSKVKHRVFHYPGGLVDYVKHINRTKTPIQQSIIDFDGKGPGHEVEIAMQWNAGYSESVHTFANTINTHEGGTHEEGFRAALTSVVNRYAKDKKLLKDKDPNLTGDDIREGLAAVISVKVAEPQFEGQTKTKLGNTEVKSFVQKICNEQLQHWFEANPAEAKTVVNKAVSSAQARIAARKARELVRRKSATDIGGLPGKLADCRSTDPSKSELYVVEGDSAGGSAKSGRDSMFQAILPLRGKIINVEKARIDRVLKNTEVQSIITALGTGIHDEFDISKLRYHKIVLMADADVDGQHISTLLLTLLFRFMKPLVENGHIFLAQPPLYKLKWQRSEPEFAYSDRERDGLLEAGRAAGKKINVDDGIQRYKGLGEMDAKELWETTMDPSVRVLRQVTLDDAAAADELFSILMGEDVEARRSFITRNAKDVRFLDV
Voltage-gated inwardly rectifying potassium channel KCNH2, sequence (Q12809 whole entry): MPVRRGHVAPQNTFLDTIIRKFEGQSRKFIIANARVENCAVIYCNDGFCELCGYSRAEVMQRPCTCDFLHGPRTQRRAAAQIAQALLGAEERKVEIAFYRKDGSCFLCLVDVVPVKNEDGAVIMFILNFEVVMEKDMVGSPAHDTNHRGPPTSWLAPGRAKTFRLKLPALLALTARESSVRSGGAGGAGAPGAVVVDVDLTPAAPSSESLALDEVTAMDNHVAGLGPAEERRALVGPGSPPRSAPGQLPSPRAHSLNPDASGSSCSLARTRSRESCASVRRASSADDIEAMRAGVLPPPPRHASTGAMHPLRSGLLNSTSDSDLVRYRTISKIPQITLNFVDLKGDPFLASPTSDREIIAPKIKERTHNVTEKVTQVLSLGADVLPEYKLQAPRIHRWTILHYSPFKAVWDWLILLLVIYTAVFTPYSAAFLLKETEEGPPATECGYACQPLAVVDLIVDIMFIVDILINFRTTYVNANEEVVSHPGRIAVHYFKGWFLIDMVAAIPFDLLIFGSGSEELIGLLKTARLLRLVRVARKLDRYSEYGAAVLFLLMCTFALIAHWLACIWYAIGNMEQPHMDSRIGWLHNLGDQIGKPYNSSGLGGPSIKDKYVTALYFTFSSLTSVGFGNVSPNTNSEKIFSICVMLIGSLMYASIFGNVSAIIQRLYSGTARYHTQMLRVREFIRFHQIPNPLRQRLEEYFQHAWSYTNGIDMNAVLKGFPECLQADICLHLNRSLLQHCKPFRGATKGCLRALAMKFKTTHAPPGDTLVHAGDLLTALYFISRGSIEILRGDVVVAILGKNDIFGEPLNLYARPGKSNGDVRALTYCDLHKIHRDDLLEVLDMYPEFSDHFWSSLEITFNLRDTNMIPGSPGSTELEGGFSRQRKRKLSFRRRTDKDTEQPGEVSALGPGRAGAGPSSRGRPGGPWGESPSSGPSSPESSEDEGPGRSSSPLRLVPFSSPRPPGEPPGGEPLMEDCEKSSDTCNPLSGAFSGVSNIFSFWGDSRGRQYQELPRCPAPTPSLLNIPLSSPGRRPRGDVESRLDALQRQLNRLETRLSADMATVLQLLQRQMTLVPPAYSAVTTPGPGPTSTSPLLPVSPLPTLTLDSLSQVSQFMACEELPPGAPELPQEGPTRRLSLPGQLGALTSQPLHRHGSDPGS

What is called IC50 is the point on the concentration scale where inhibition reaches its midpoint. Broadly, the Papp A→B is how fast a substance crosses the layer from the apical side. By bioavailability is commonly meant the share of a dose that reaches the circulation, judged against a reference dose that is usually intravenous. The logD is the decadic logarithm of the distribution of all forms, ionised or not, between an organic phase and buffer at a given pH. In general, MIC refers to the smallest concentration in the dilution series that meets the test's criterion for growth inhibition. Usually Papp B→A stands for the apparent permeability from the basolateral to the apical side of a cell layer. What is called fraction unbound is the share of the substance not bound to proteins or other matrix. Take `COc1cnc2ccc(=O)n(CCN3CCC(NCc4cnc(C)c(C#N)c4)CC3)c2c1`: the IC50 in [1] amounted to 50600 nM; in data set [15], 140 nM. Further, the Activity in data set [2] amounted to 70%; in data set [7], 10%. For the same compound, in [3], the Papp A→B was determined as 10.5 ×10⁻⁶ cm/s. The bioavailability in data set [4] is above 100%. Further, in data set [5], the logD at 10000 µM stood at 1.07. Also, the minimum inhibitory concentration (MIC) in [6] is 0.06 µg/mL (≈ 0.139 µM). The clearance in data set [8] was 32 mL/min/kg. In addition, the outcome in data set [9] was Active. In [10], the Papp B→A was found to be 8.3 ×10⁻⁶ cm/s. In addition, in data set [11], the fraction unbound stood at 0.23. Moreover, the inhibition result in data set [12] was “Dose-dependent effect”. In data set [13], the fAUC/MIC amounted to 54. Moreover, in data set [14], the “fT>MIC” value amounted to 58%. Besides, the log10cfu in data set [16] was found to be 0.5.
As to `COc1cnc2ccc(=O)n(CCN3CC[C@H](NCc4ccc5c(n4)NC(=O)CO5)[C@H](F)C3)c2c1`, the Papp A→B in data set [3] is 3.4 ×10⁻⁶ cm/s. The compound also displayed a logD at 10000 µM in data set [5] of 0.82. The compound also had an MIC in [6] of 0.06 µg/mL (≈ 0.124 µM). For the same compound, the outcome in data set [17] and in [20] was Active. In addition, in data set [18], the LCK is listed as 1.3. For the same compound, the Papp B→A in data set [10] is 12.7 ×10⁻⁶ cm/s. For the same compound, the fraction unbound in data set [11] is 0.48. In addition, the “fT>MIC” value in data set [19] amounted to 83%. The compound further returned an IC50 in data set [15] of 170 nM.
What is called MIC90 is an inhibitory concentration at the 90% level, which refers to growth in some studies and to a panel of isolates in others. Take `N#Cc1ccc2ccc(=O)n(CCN3CCC(NCc4ccc5c(n4)NC(=O)CO5)CC3)c2c1`: the Papp A→B in data set [3] is 2 ×10⁻⁶ cm/s. Moreover, the bioavailability in data set [4] amounted to 11%. In addition, the logD at 10000 µM in data set [5] came to 0.4. Also, the MIC in data set [6] was determined as 0.13 µg/mL (≈ 0.284 µM). The result in data set [21] was Active. Also, the clearance in [8] came to 187 mL/min/kg. Also, the Papp B→A in data set [10] is 12.6 ×10⁻⁶ cm/s. In addition, the IC50 in [22] was above 100000 nM; in data set [15], 110 nM. In [23], the MIC90 is below 0.5 µg/mL.
Turning to `O=C1COc2ccc(CN[C@@H]3CCN(CCn4c(=O)ccc5ncc(F)cc54)C[C@@H]3F)nc2N1`, the Activity entry in data set [24] was “tde”; in [26], “Dose-dependent effect”. The apparent permeability from apical to basolateral (Papp A→B) in [3] turned out to be 7.6 ×10⁻⁶ cm/s. The compound further had a bioavailability in data set [4] of 87%. The pH-dependent lipophilicity (logD) at 10000 µM in [5] was 0.47. In addition, in [25], the “fT>MIC” value turned out to be 70%. In [6], inhibition of growth (MIC) required 0.13 µg/mL (≈ 0.276 µM). Further, the values for the log10cfu in [27] and in [28] were 1.2 and above 3, respectively. The compound further gave a clearance in [8] of 87 mL/min/kg. This compound also yielded an LCK in data set [18] of 1.3. Further, the Papp B→A in data set [10] turned out to be 11.2 ×10⁻⁶ cm/s. Also, the fraction unbound in data set [11] came to 0.32. Also, in data set [20], the result was Active. In data set [15], this compound had an IC50 of 350 nM. Further, the fAUC/MIC in data set [29] came out at 129.
